Source: PubChem (Sanford-Burnham Center for Chemical Genomics)
SENP6 inh – SENP6 protease inhibitors, primary screen, biochemical, luminescence, uHTS; Sentrin-specific protease 6 (Homo sapiens), Q9GZR1; Recombinant SENP6 catalytic domain, aminoluciferin luminescence; inhibition, % at 10 µM; 330,000 compounds, 1.8% hits; AID 2599, 2010;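 active = inhibition above about 50% at the single tested dose, limit read from the data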;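 note: plate controls were DMSO wells with enzyme for no effect and DMSO wells lacking enzyme for full effect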
SENP8 block-1 – human SENP8 protease inhibitors, primary screen, biochemical, fluorescence, Nedd8 protein substrate, uHTS; Sentrin-specific protease 8 (Homo sapiens), Q96LD8; 360,000 compounds, 0.64% hits; inhibition, % at 20 µM; AID 602440, 2012; recombinant SENP8; in the data active = inhibition mostly above about 40%, no sharp cut-off; inactive = mostly below about 27%
SENP8 block-2 – SENP8 protease inhibitors, primary screen, biochemical, luminescence. Sentrin-specific protease 8 (Homo sapiens), Q96LD8. purified SENP8, Z-RLRGG-aminoluciferin cleavage. inhibition, % at 10 µM. 330,000 compounds, 1.2% hits. AID 2540, 2010; in the data active = inhibition above about 50%
SENP7 block – SENP7 protease inhibitors, primary screen, biochemical, luminescence, uHTS; recombinant SENP7, Z-RLRGG-aminoluciferin luminescence, 40 min; inhibition, % at 5 µM; 330,000 compounds, 1.5% hits; AID 434973, 2010;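 active = inhibition above about 50% at the single test dose, limit read from the data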;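 note: plate controls were DMSO with enzyme for no effect and no enzyme buffer wells for full effect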
Target sequence (Q9BQF6 706-1050 limits assumed): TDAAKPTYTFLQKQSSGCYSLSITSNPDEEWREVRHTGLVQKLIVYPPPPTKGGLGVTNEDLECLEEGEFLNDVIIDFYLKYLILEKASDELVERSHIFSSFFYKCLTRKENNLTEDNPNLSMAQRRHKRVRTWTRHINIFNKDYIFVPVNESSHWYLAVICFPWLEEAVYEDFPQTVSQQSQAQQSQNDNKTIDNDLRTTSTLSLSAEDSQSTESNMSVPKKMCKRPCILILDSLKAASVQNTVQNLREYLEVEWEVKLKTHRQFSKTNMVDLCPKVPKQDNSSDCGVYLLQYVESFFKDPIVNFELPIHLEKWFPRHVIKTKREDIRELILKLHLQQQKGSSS
SENP1 FRET inh – human SENP1 catalytic domain inhibitors, primary screen, biochemical, FRET, uHTS | Sentrin-specific protease 1 (Homo sapiens), Q9P0U3 | 360,000 compounds, 0.21% hits | recombinant SENP1 catalytic domain, CyPet-SUMO1-YPet FRET cleavage | inhibition, % at 10 µM | AID 624204, 2012;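 active = inhibition at least 30% at 10 µM, raw YFP signal under a set limit, fluorescence ratio 0.5 to 1.5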;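 note: 0% = enzyme with DMSO and 100% = no enzyme wells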
Target sequence (Q9P0U3 419-644 limits assumed): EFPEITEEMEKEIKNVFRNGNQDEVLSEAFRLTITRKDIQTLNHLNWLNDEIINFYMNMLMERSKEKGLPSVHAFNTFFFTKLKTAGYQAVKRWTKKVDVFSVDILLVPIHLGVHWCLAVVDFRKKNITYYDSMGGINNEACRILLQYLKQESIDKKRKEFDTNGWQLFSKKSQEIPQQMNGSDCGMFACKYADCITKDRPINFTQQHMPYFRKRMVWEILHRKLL
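Test system: human SENP1 catalytic domain; medium: Tris pH 8 buffer plus EDTA, NaCl, BME, BSA, NP40, catalase; incubation: 50 min reaction at room temperature; technique: FRET, CFP and YFP emission; controls: no-enzyme low control and enzyme-plus-DMSO high control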
SENP8 inh conf – human SENP8 protease inhibitors, confirmation, biochemical, Nedd8 protein substrate, single concentration | shares compounds with SENP8 block-1 | purified SENP8, Nedd8-AMC/pro-Nedd8 cleavage fluorescence, 30 min | inhibition, % at 25 µM | 1,400 compounds, 15% hits; in the data active = inhibition mostly above about 39%, no sharp cut-off; inactive = mostly below about 34%
An asterisk follows results filed as active; i = inactive; / = not tested or not shown. The list is not random: actives were taken first. Their share in the collection is about 2.5%.

SMILES	SENP6 inh	SENP8 block-1	SENP8 block-2	SENP7 block	SENP1 FRET inh	SENP8 inh conf
Cc1cc(C(=O)Nc2ccon2)c(C)o1	-39.4	0.9	-10.2	-9.1	-6.8	/
COc1ccccc1OCCCn1c(=O)oc2ccc(C)cc21	-17.7	41.0*	-4.7	-10.4	-1.0	27.7
CC1(OC(=O)c2ccc(Cl)nc2)C(=O)C=C2C=C3CCCN3C=C2C1=O (stereo not given)	13.7	64.8*	6.8	6.6	-27.2	44.0*
Cc1ccc(Sc2ncccc2COC(=O)Nc2ccccc2)cc1	15.0	40.0*	-15.3	-1.0	2.7	9.3
OCc1ccc(-c2cccc3nccn23)cc1	/	-498.1	/	/	1.4	/
O=C(Nc1ccccc1C(=O)Nc1ccc(Br)cn1)c1ccccc1Cl	-6.9	-11.1	-4.9	0.1	0.1	/
CC(C)(C)NC(=O)NC(=O)COC(=O)CNS(=O)(=O)c1ccc(Br)cc1Cl	4.3	4.5	3.9	0.2	2.0	/
CC1=NN(c2ccc(Cl)c(C(=O)O)c2)C(=O)C1	10.6	70.3*	3.2	16.9	2.5	16.6
O=C(CSC1=NNC(c2ccccn2)S1)Nc1ccccc1 (stereo not given)	-18.0	47.6*	3.9	9.0	2.5	19.6
COc1ccc(-c2oc3cc(OC(C)=O)cc(OC(C)=O)c3c(=O)c2OC)cc1	/	i	/	/	-9.4	/
COc1ccc(-c2cc(=O)[nH][nH]2)cc1	17.0	41.5*	2.2	9.9	1.8	28.1
Cc1nc2ccccc2n1CC(O)COCC1CC=CCC1 (stereo not given)	-1.5	43.0*	-2.8	-2.0	0.7	-4.8
Nc1ccc(-n2c(N)c(C(=O)NCc3ccc4c(c3)OCO4)c3nc4ccccc4nc32)cc1	7.6	-405.5	1.8	2.1	-62.6	/
O=C(CSc1nnc(-c2ccc(O)cc2)n1Cc1ccco1)c1cccs1	-4.9	15.9	-18.5	-2.3	2.4	/
COc1ccc(/C=N/N2C(C)CCCC2C)cc1O (stereo not given)	-20.9	12.5	-5.4	-4.8	0.8	/
COc1cccc(NC(=O)COC(=O)C2CC3CCCC(C2)C3=O)c1 (stereo not given)	-26.6	-1.0	-11.1	-11.5	2.3	/
O=C(O)c1ccc(N/N=C/C=C/c2ccc([N+](=O)[O-])o2)cc1	27.4	44.8*	-7.4	6.2	77.6*	27.6
O=C(NCCO)c1ccc2c3n(nc2c1)-c1ccccc1CO3	21.2	-202.3	24.2	8.5	-1.1	/
COc1ccc(S(=O)(=O)N2CCSC2c2ccc(OC)c(OC)c2)cc1 (stereo not given)	-7.2	50.2*	-5.6	-2.6	-0.2	15.7
COc1cccc(N=Nc2c(=O)[nH]n3c(=O)cc(C)[nH]c23)c1	12.5	47.5*	-3.8	-6.5	2.8	32.1
CCN(CC)CCn1c(OC)cc(=O)[nH]c1=O	-7.9	42.8*	0.3	5.6	-0.6	7.5
CCOC(=O)c1nn(-c2ccccc2C)c(=O)c2c(N)scc12	46.2	47.0*	-3.6	1.2	1.8	41.2
CCOC(=O)[C@@H](C)N(C(=O)OC(C)(C)C)S(=O)(=O)N(Cc1ccccc1)[C@H](C(=O)OC)C(C)C	/	14.4	/	/	-1.5	/
COC(=O)c1ccc(COc2c(F)c(F)cc(F)c2F)o1	-16.0	5.8	-13.4	-6.6	0.9	/
CCOC(=O)c1cnc(SCC(=O)c2ccc(C)cc2)nc1N	12.3	13.4	2.0	-2.8	3.3	/
SMILES	SENP6 inh	SENP8 block-1	SENP8 block-2	SENP7 block	SENP1 FRET inh	SENP8 inh conf
Cc1nn(CC#N)c(=O)n1-c1ccc(C(C)C)cc1	-4.7	40.6*	-5.5	-11.6	1.1	16.8
Cc1nc(N2CCOCC2)nc(Oc2ccccc2F)c1[N+](=O)[O-]	17.7	41.4*	5.4	5.2	-1.0	17.1
Cc1ccc(O)c(NC(=O)c2cc(-c3ccccc3)on2)c1	18.3	17.3	-5.8	45.3	0.2	/
C/C(=N/O)c1ccccn1	-7.7	50.9*	-3.5	2.5	1.1	5.4
COc1ccc(-n2ncc3c(N(C)C4CCCCC4)ncnc32)cc1	48.0	-166.1	43.1	46.5	0.7	/
Cc1ccc(C(=O)Nc2cccnc2Cl)cc1Cl	24.7	12.7	4.1	3.5	1.7	/
CCOc1cc(/C=C2/SC(=Nc3ccccc3)N(Cc3cccnc3)C2=O)ccc1OCC#N	-20.6	40.2*	4.3	-0.2	-1.5	15.2
O=C(/C=C/c1ccc(F)cc1)NCC1(c2ccccc2)CCOCC1	1.6	7.9	9.4	-7.3	1.5	/
CC1=NN(c2ccc(S(=O)(=O)O)cc2Cl)C(=O)C1	9.3	75.6*	-6.4	5.1	-0.4	9.7
CCOc1ccccc1C(=O)N(CCC(=O)OC)c1ccccn1	-8.7	43.4*	-3.9	-5.0	1.2	15.8
O=C(NCCCN1CCCCCC1)C1CC(=O)N(CCc2ccccc2)C1 (stereo not given)	0.1	55.9*	2.6	2.2	-5.3	9.0
Nc1nccnc1C(=O)OCC(=O)NNC(=O)c1ccccc1	2.0	-369.8	2.0	-1.7	-15.4	/
C[C@H](CO)N1C[C@H](C)[C@@H](CN(C)Cc2ccc3c(c2)OCO3)Oc2cc(Br)ccc2S1(=O)=O	/	-2.7	/	/	0.3	/
COc1ccccc1CNC(=O)CN1CCN(c2ccc(C(C)=O)cc2)CC1	-9.8	-27.8	-2.4	0.1	2.7	/
CCOC(=O)Nc1ccc(Cc2ccncc2)cc1	-7.6	9.0	-2.8	-20.2	-0.4	/
O=[N+]([O-])c1ccc(/C=N/NC2=NS(=O)(=O)c3ccccc32)cc1	-10.9	22.8	-6.8	11.7	3.8	/
c1cn2c(-c3ccoc3)cncc2n1	/	i	/	/	-27.5	/
O=c1[nH]c2cc3c(cc2cc1CN(Cc1ccco1)C(=S)NCCCN1CCOCC1)OCCO3	-19.9	-345.1	0.9	0.2	-1.1	/
CC1=NN(c2cccc(Cl)c2)C(=O)C1	-4.8	63.9*	7.3	19.9	2.6	54.8*
COc1cccc(C=Nc2cc(C(C)C)c(O)cc2C)c1O	/	69.5*	/	/	9.1	23.4
O=C(C1CCC(=O)N1Cc1ccccc1Cl)N1CCN(c2cccc(Cl)c2)CC1 (stereo not given)	-25.2	40.4*	-3.1	-6.9	0.3	5.3
